According to ChEMBL document CHEMBL1135752, “Pyrazolopyrimidine-2,4-dione sulfonamides: novel and selective calcitonin inducers” (J Med Chem, 2002):

Tests used:
[1] = Ability to increase Human calcitonin secretion; assay type: functional
Outline: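 Calcitonin secretion assay with radioimmunoassay read-out, measuring the rise in cellular levels and secretion of human CT. Compound tested at 30 µM. Value is the ratio of secretion with compound to secretion in untreated control; average precision error reported as 10-33%.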

[2] = Increased transcription of human calcitonin luciferase reporter gene at 30 uM; assay type: functional
Outline: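 Luciferase reporter gene under control of the human calcitonin gene/promoter, used to measure transcription activation. Compound tested at 30 µM. Read-out is the transcription activation ratio: luciferase activity with compound divided by luciferase activity in untreated control.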

Phosphodiesterase 4 [3] = target: T1, Phosphodiesterase 4 (Homo sapiens, UniProt P27815+Q08499+Q07343+Q08493); assay: Percent Rolipram activity of a standard U937 cell phosphodiesterase 4 (PDE4) enzyme assay at 30 uM of compound; assay type: cell-based; conditions: U-937
Outline: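 U937 cell PDE4 enzyme assay with compound at 30 µM. Activity is scaled and reported as percent of rolipram activity.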

Phosphodiesterase 4 [4] = target: T1, Phosphodiesterase 4; assay: Inhibition of phosphodiesterase 4 (PDE4); assay type: protein assay

CT-luci TAR [2] [T/C] | Activity (Phosphodiesterase 4 [3]) [%] | IC50 (Phosphodiesterase 4 [4]) [µM] | SMILES | CTS increase [1]
2.1 | 60 |  | CCCCn1c(=O)c2nn(S(C)(=O)=O)cc2n(CCCC)c1=O | 0.9
1.8 | 93 |  | CCCCn1c(=O)c2cn(S(C)(=O)=O)nc2n(CCCC)c1=O | 3.9
1.3 | 69 | 4.9 | CCCCn1c(=O)c2nn(S(=O)(=O)CCCCl)cc2n(CCCC)c1=O | 4.4
2.6 | 57 |  | CCCCn1c(=O)c2cn(S(=O)(=O)c3ccc(C(C)(C)C)cc3)nc2n(CCCC)c1=O | 2.9
1.7 | 59 |  | CCCCn1c(=O)c2nn(S(=O)(=O)c3cc(Cl)c(Cl)s3)cc2n(CCCC)c1=O | 3.4
2 | 52 |  | CCCCn1c(=O)c2cn(S(=O)(=O)Cc3ccccc3)nc2n(CCCC)c1=O | 3.4
3.2 | 16 |  | CCCCn1c(=O)c2cn(S(=O)(=O)c3cc(Cl)c(Cl)s3)nc2n(CCCC)c1=O | 3
2.9 | 96 |  | CCCCn1c(=O)c2cn(S(=O)(=O)c3cccc4cccnc34)nc2n(CCCC)c1=O | 4.8
1.9 | 66 | 4.9 | CCCCn1c(=O)c2cn(S(=O)(=O)CCCCl)nc2n(CCCC)c1=O | 2.7
2.2 | 59 |  | CCCCn1c(=O)c2nn(S(=O)(=O)c3cccc4cccnc34)cc2n(CCCC)c1=O | 3.8
2.3 | 37 |  | CCCCn1c(=O)c2nn(S(=O)(=O)c3ccc(C(C)(C)C)cc3)cc2n(CCCC)c1=O | 4.5
3.6 | 32 |  | CCCCn1c(=O)c2cn(S(=O)(=O)c3ccccc3C#N)nc2n(CCCC)c1=O | 3.4
1.5 | 65 |  | CCCCn1c(=O)c2nn(S(=O)(=O)Cc3ccccc3)cc2n(CCCC)c1=O | 2.6
1.8 | 66 |  | CCCCn1c(=O)c2nn(S(=O)(=O)c3ccc4ccccc4c3)cc2n(CCCC)c1=O | 4.9
1.8 | 32 |  | CCCCn1c(=O)c2nn(S(=O)(=O)c3cccc(C(F)(F)F)c3)cc2n(CCCC)c1=O | 3.8
2.1 | 100 |  | CCCCn1c(=O)c2c(ncn2CC(C)=O)n(CCCC)c1=O | 3.5
